Results published in article PMC4310348 (Drug Design, Development and Therapy, 2015).
≈ marks a conversion by molar mass, not a printed value.

Key:
[1] = test system: Gram-positive mastitis organisms (57); assay: MIC testing; assay type: cell-based; details: all 57 Gram-positive bovine mastitis isolates
Procedure, shortened: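 MICs were run per CLSI guidelines for lipophilic compounds across the pooled bovine mastitis isolates. MIC was the lowest concentration preventing growth, judged visually and by OD600. MIC50 and MIC90 are the lowest concentrations inhibiting 50% and 90% of the whole collection.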

[2] = test system: Streptococcus agalactiae (12); assay: MIC testing; assay type: cell-based
Procedure, shortened: (§1)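 Clinical bovine mastitis isolates from Australian dairy cattle, except MRSA isolates, which came from small-animal infections. Streptococci were speciated by biochemical tests and partial 16S rDNA sequencing. S. aureus was separated from coagulase-negative staphylococci by tube coagulase and latex agglutination. MICs followed CLSI guidelines for lipophilic compounds: lowest concentration preventing growth, judged visually and by OD600. MIC50/MIC90 were collated per species.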

[3] = test system: Staphylococcus aureus (20); assay: MIC testing; assay type: cell-based
Procedure, shortened: as §1

[4] = test system: Coagulase-negative staphylococci (14); assay: MIC testing; assay type: cell-based
Procedure, shortened: as §1

[5] = test system: Streptococcus uberis (11); assay: MIC testing; assay type: cell-based
Procedure, shortened: as §1

[6] = test system: MRSA (10); assay: MIC testing; assay type: cell-based, methicillin-resistant Staphylococcus aureus
Procedure, shortened: as §1

[7] = Solubility of lasalocid in various solvents and milk; assay type: physicochemical; details: thermodynamic from solid
Procedure, shortened: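 Excess solid test compound was added to each solvent and shaken for 24 hours. Samples were then filtered through 0.45 µm nylon, diluted and quantified by reversed-phase C8 HPLC with UV detection at 308 nm. The mobile phase was methanol:1.5% acetic acid (90:10) at 1.0 mL/min. All measurements were made in triplicate.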

[8] = pH-solubility determination of lasalocid; assay type: physicochemical
Procedure, shortened: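 pH–solubility used MilliQ water adjusted with NaOH/HCl, or Universal buffer adjusted with 0.2 M NaOH, over pH 1.8–8. The buffer contained boric, citric and phosphoric acids at 0.04 M each. Excess solid was shaken for 24 hours, filtered through 0.45 µm nylon, diluted and quantified by C8 HPLC-UV at 308 nm. Measurements were made in triplicate.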

[9] = Milk distribution study; assay type: in vivo, Lactating Holstein dairy cows; details: six doses of 150 or 300 mg at 12-hourly intervals per quarter (IVP 7, IVP 8)
Procedure, shortened: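 Lactating Holstein cows aged 2–10 years had two contralateral quarters challenged intramammarily with S. uberis. After mastitis was detected, quarters received a PVP–lasalocid solid dispersion in Miglyol 812/Aerosil R972 after each milking, six infusions 12-hourly. Milk was sampled at set times, with time 0 at the first dose. Samples of 100 µL were extracted with 900 µL methanol, centrifuged and analysed by C8 HPLC-UV at 308 nm.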

Which MIC50 [1] does the source give for `CC[C@@H](C(=O)[C@@H](C)[C@@H](O)[C@H](C)CCc1ccc(C)c(O)c1C(=O)O)[C@H]1O[C@](CC)([C@H]2CC[C@](O)(CC)[C@H](C)O2)C[C@@H]1C` [lasalocid] here?
The MIC50 was 2 µg/mL (≈ 3.39 µM).

What about the MIC90 [1] of the same compound?
The MIC90 was 4 µg/mL (≈ 6.77 µM).

And the MIC50 ([2]; Streptococcus agalactiae)?
The MIC50 was 2 µg/mL (≈ 3.39 µM).

What about the MIC90 ([2]; Streptococcus agalactiae) of the same compound?
Its MIC90 is 4 µg/mL (≈ 6.77 µM).

What about the MIC range ([2]; n=12 isolates) of the same compound?
Its MIC range is 2 to 4 µg/mL.

And the MIC50 ([3]; Staphylococcus aureus)?
Its MIC50 is 1 µg/mL (≈ 1.69 µM).

What about the MIC90 ([3]; Staphylococcus aureus) of the same compound?
Its MIC90 is 1 µg/mL (≈ 1.69 µM).

And the MIC range ([3]; n=20 isolates)?
The MIC range was 0.5 to 1 µg/mL.

What about the MIC50 [4] of the same compound?
The MIC50 was 1 µg/mL (≈ 1.69 µM).

What about the MIC90 [4] of the same compound?
The MIC90 was 2 µg/mL (≈ 3.39 µM).

What about the MIC range ([4]; n=14 isolates) of the same compound?
Its MIC range is 0.5 to 2 µg/mL.

What about the MIC50 ([5]; Streptococcus uberis) of the same compound?
The MIC50 was 0.5 µg/mL (≈ 0.846 µM).

What about the MIC90 ([5]; Streptococcus uberis) of the same compound?
Its MIC90 is 0.5 µg/mL (≈ 0.846 µM).

And the MIC range ([5]; n=11 isolates)?
Its MIC range is 0.5 to 1 µg/mL.

And the MIC50 ([6]; Staphylococcus aureus, MRSA)?
The MIC50 was 0.5 µg/mL (≈ 0.846 µM).

And the MIC90 ([6]; Staphylococcus aureus, MRSA)?
The MIC90 was 0.5 µg/mL (≈ 0.846 µM).

And the MIC range ([6]; n=10 isolates from small animals)?
The MIC range was 0.25 to 0.5 µg/mL.

What about the solubility at 24 h ([7]; DMSO, organic solvent or mixture) of the same compound?
Its solubility at 24 h is 298000 ± 42400 µg/mL (≈ 504000 µM).

And the solubility at 24 h ([7]; MilliQ water, water)?
Its solubility at 24 h is 750 ± 100 µg/mL (≈ 1270 µM).

What about the solubility at 24 h ([7]; methanol, organic solvent or mixture) of the same compound?
Its solubility at 24 h is 84700 ± 1630 µg/mL (≈ 143000 µM).

What about the solubility at 24 h ([7]; milk, plasma or biological fluid) of the same compound?
Its solubility at 24 h is 438 ± 13.1 µg/mL (≈ 741 µM).

What about the “Solubility at pH 1.8” value ([8]; MilliQ water with NaOH and HCl for pH adjustment) of the same compound?
The value was “non-detectable”.

What about the “Solubility at pH 1.8” value ([8]; Universal buffer) of the same compound?
Its value is “nondetectable”.

And the solubility at 24 h ([8]; Universal buffer, pH 8, aqueous buffer, thermodynamic from solid)?
The solubility at 24 h was 9.66 ± 0.04 µg/mL (≈ 16.4 µM).

And the “Time after the first dose until which high milk concentration was maintained” value [9]?
The value was 72 h.

What about the “Time after the first treatment by which residues in milk were not detectable” value [9] of the same compound?
Its value is ≤ 144 h.

What about the “Time of peak lasalocid concentration in milk after the first dose” value [9] of the same compound?
The value was 24 h.
